Assay outcomes from PubChem.
The full list was thinned out, with hits kept by preference.
STK33 inh: blocks human STK33 kinase activity; inhibition, % at 10 µM; actives 0.073% (n = 320,000); purified STK33, MBP phosphorylation, ADP-Glo luminescence; Q9BYT3; AID 2661;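 active means inhibition at or above 25%, using the most active replicate where run in duplicate; inactive means inhibition below 25%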
GSK3beta inhib: blocks human GSK3beta kinase activity | P49841 | GST-GSK3beta kinase, ADP-Glo luminescence, 60 min; hits give low values | activity score (negative = inhibition), % at 10 µM | actives 0.038% (n = 300,000);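 active means more than half of replicate wells score below -50%, meaning over 50% inhibition versus plate controls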
Target sequence (P49841 whole entry, looked up): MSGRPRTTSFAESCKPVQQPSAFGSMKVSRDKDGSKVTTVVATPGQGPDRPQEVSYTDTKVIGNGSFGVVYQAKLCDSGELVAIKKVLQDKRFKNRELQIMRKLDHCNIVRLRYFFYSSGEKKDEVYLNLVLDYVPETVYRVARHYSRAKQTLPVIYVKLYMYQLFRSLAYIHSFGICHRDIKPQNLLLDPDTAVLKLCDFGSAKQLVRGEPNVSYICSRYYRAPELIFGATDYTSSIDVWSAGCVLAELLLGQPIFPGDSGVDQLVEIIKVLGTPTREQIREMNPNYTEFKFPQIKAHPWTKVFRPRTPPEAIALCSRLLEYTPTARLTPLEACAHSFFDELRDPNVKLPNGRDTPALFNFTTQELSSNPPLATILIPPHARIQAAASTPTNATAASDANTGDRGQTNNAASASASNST
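test system = GST-tagged human GSK3beta kinase, cell-free | reagent = 25 µM ATP with peptide substrate | dosing = one dose of 10 µM per compound | schedule = 60 min reaction, RT | detection = luminescent ADP-Glo measurement of ADP formed | control set = DMSO neutral wells and GW8510 at 20 µM as positive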
DYRK1A inh: Dyrk1A (rat) kinase inhibition; inhibition, % at 12.5 µM; ADP-Glo luminescence, NFATc1 peptide; Q63470; actives 0.43% (n = 310,000); in the data active means inhibition above about 50%
GSK3 alpha inh: inhibitors of human GSK-3 alpha kinase; inhibition, % at 10 µM; actives 0.1% (n = 320,000); ADP-Glo luminescence, 60 min;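 active means more than half of replicates show inhibition above 20%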;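 further: GST-tagged GSK-3 alpha with peptide substrate and 25 µM ATP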
CDK5 inh: blocks human CDK5/p35 kinase activity; Q00535+Q15078; Recombinant CDK5/p35, ADP-Glo luminescence, 60 min; inhibition, % at 10 µM; actives 0.01% (n = 330,000);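 active means highest replicate inhibition of at least 50% and at least 75% of replicates reaching 50%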
ADP-Glo artifact: ADP-Glo luciferase interference, Dyrk1A counter-screen | AID 588348 | shares compounds with DYRK1A inh | 1,300 tested, under 10 active | AC50, µM (top dose mostly 12 µM) | ADP-Glo luciferase artifact assay, no Dyrk1A, luminescence;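 active means fitted half-maximal dose AC50 no more than ten times the top valid tested dose, with luminescence dropping as dose rises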
Of the large screens only hits and unclear results are named; the others gave an inactive call (follow-up assays come after a bar, where shown).

COc1ccc2c(c1)[nH]c1c(Cl)ncnc12	DYRK1A inh 65 (no result: STK33 inh, GSK3 alpha inh) | ADP-Glo artifact inactive
Cc1cccc(NC(=S)NNC(=O)c2csc3c2CCC(C)C3)c1 (centres undefined)	DYRK1A inh 62 (no result: STK33 inh, GSK3 alpha inh) | ADP-Glo artifact inactive
CCCNS(=O)(=O)c1ccc(OC)c(Cl)c1Cl	none
CC(C)CCNC(=O)c1ccc(-n2cnc3cccnc32)cc1	none
CN(C)CCOc1cccc(Cl)c1	none
CNc1nc(N)c([N+](=O)[O-])c(NC2CCCCC2)n1	none
O=C(CSc1nnc(-c2ccncc2)o1)NCc1ccccc1Cl	none
O=C(c1ccc2c3n(nc2c1)-c1ccc(Cl)cc1CO3)N1CCOCC1	none
O=[N+]([O-])c1ccc(C2=Nn3cnnc3SC2)cc1	none
Oc1ccc(/C=N/Nc2ccc(C(F)(F)F)cn2)c(O)c1	DYRK1A inh 61, CDK5 inh 67 | ADP-Glo artifact inactive
Cc1ccc(N=c2oc3cc(O)ccc3cc2C(N)=O)cc1	DYRK1A inh 77.4 | ADP-Glo artifact inactive
CCCCNc1nc(N)nc(-c2cc(Cl)ccc2O)n1	none
O=C(Nc1ncc2c(n1)-c1ccccc1CC2)c1ccc(Cl)cc1	DYRK1A inh 59 | ADP-Glo artifact inactive
O=C1NC(=O)/C(=C\c2ccc(Oc3cnccn3)cc2)S1	DYRK1A inh 59.1 | ADP-Glo artifact inactive
Cc1nc(NC(=O)c2ccccc2)sc1-c1csc(NCc2ccccc2)n1	none
COC(=O)[C@@]1(Cc2ccccc2)[C@H]2C(=O)N(C)C(=O)[C@H]2[C@H]2CN=C(SC)N21	none (no result: STK33 inh, GSK3beta inhib, GSK3 alpha inh)
c1ccc2c3c([nH]c2c1)-c1[nH]ncc1CC3	STK33 inh 32, DYRK1A inh 56 | ADP-Glo artifact inactive
Cn1cnc2c(=O)sc3ccccc3c21	DYRK1A inh 70 | ADP-Glo artifact inactive
CSc1nc(O)c(/C=C2\C=Nc3ccccc32)[nH]1	DYRK1A inh 57 | ADP-Glo artifact inactive
COc1ccc(-n2c(C)nc3cc(C(=O)NCc4ccc5c(c4)OCO5)ccc32)cc1	DYRK1A inh 57.4 | ADP-Glo artifact inactive
O=C(NCCCN1CCOCC1)C(=O)NCC1OCCN1S(=O)(=O)c1cc(F)ccc1F (centres undefined)	none
COc1ccc(/C=N\NC(=O)c2ccccc2)cc1COc1ccc(F)cc1	none
CC(/C=C/c1ccc(O)cc1)=N/O	DYRK1A inh 89 | ADP-Glo artifact inactive
CCC1COCCS(=O)(=O)N1Cc1cccc(Cl)c1 (centres undefined)	none
CC(C)OP(=O)(c1ccc(N(C)C)cc1)C(O)c1ccc(Br)cc1 (centres undefined)	none
O=C1CCCC2=C1Sc1ccc(Cl)cc1N2	DYRK1A inh 54.2 | ADP-Glo artifact inactive
CCc1nn(CC(=O)NCCCN2CCN(C)CC2)c(=O)c2cc3occc3n12	none
COc1ccc(N2CCN(CCCNS(=O)(=O)c3c(C)noc3/C=C/N(C)C)CC2)cc1	none (no result: DYRK1A inh, CDK5 inh)
O=C(O)c1ccc(N=NNc2cccc([N+](=O)[O-])c2)cc1	none
COc1cccc(NC(=O)c2ccncc2)c1	none
Cc1ccc(-c2nc(NCc3ccco3)c3ccccc3n2)cc1	none
CCOC(=O)C1CCCN(c2c(NCCN(C)Cc3ccccc3)c(=O)c2=O)C1 (centres undefined)	DYRK1A inh 61.4 | ADP-Glo artifact inactive
COCCCn1c(SCC(=O)NC2CCCCC2)nnc1-c1ccncc1	DYRK1A inh 51 | ADP-Glo artifact inactive
O=C(O)CSc1ncnc2scc(-c3ccccc3)c12	DYRK1A inh 73 | ADP-Glo artifact inactive
S=c1[nH]c2ccccc2n2c(=S)[nH]nc12	DYRK1A inh 56.5 | ADP-Glo artifact inactive
O=C(NCCN1C(=O)S/C(=C\c2ccccc2F)C1=O)C1CC(=O)N(Cc2ccccc2)C1 (centres undefined)	none (no result: GSK3beta inhib)
NC(=O)CC(NC(=O)c1cccc(Br)c1)c1ccc(N2CCN(c3ccccn3)CC2)c([N+](=O)[O-])c1 (centres undefined)	DYRK1A inh 54 | ADP-Glo artifact inactive
O=c1nc2n(c3sc4c(c13)CCCC4)C(CBr)CS2 (centres undefined)	DYRK1A inh 51 | ADP-Glo artifact inactive
O=C1CN(c2nc(-c3cccnc3)nc3scc(-c4ccccc4)c23)CCN1	none
Cc1cccc(C(CC(=O)NCc2ccco2)c2ccccc2)c1O (centres undefined)	none
C=CCn1c(SCC(=O)Nc2nc3ccccc3s2)nc(O)c(CC)c1=O	DYRK1A inh 51.1 | ADP-Glo artifact inactive
O=C(Nc1nc2ccc(Cl)cc2s1)C1CCCO1 (centres undefined)	DYRK1A inh 76 | ADP-Glo artifact inactive
N#CC(c1ccc([N+](=O)[O-])cc1)C(CC(=O)c1ccccc1)c1ccccc1 (centres undefined)	none (no result: STK33 inh, GSK3beta inhib, GSK3 alpha inh)
c1csc(CNc2ncnc3ccc(-c4ccoc4)cc23)c1	DYRK1A inh 74 (no result: GSK3beta inhib) | ADP-Glo artifact inactive
Nc1[nH]n2c(=O)cc(-c3ccccc3)nc2c1N=Nc1ccc(S(N)(=O)=O)cc1	DYRK1A inh 64.1 | ADP-Glo artifact inactive
O=C1c2ccccc2S(=O)(=O)N1Cc1nnc(-c2ccccc2Br)o1	DYRK1A inh 59 (no result: STK33 inh, GSK3 alpha inh) | ADP-Glo artifact inactive
CC(=O)Nc1ccc(/C=C/c2nc3ccccc3o2)cc1	DYRK1A inh 59 | ADP-Glo artifact inactive
OC(c1cc(C(F)(F)F)nc2c(Cl)cc(Cl)cc12)C1CCCCN1 (centres undefined)	DYRK1A inh 54.9 | ADP-Glo artifact inactive
O=C(Nc1cccc(Cl)c1)ON=C1c2ccccc2-c2ccccc21	DYRK1A inh 50 | ADP-Glo artifact inactive
CCc1ccc(C(=O)Nc2cccc(-c3nn[nH]n3)c2)s1	DYRK1A inh 82.9 | ADP-Glo artifact inactive
COCCNc1cc(C)nc2c(-c3ccccc3OC)c(C)nn12	DYRK1A inh 57 | ADP-Glo artifact inactive
O=S1(=O)c2cccc3cccc(c23)N1Cc1nnc(-c2ccccc2Br)o1	none
O=C(N/N=C/c1ccc(O)c(O)c1)N/N=C/c1ccc(O)c(O)c1	DYRK1A inh 80.4, GSK3 alpha inh 53.9 | ADP-Glo artifact inactive
O=C1c2ccccc2C(=O)C1c1ccccn1	STK33 inh 35, DYRK1A inh 61 | ADP-Glo artifact inactive
C[C@@H]1O[C@@H](OC[C@@H]2O[C@H](Oc3c(-c4ccc(O)cc4)oc4cc(O)cc(O)c4c3=O)[C@@H](O)[C@H](O)[C@H]2O)[C@H](O)[C@H](O)[C@H]1O	DYRK1A inh 72 (no result: GSK3beta inhib) | ADP-Glo artifact inactive
O=C(O)c1ccc(-c2ccc(/C=c3/sc4nc5ccccc5n4c3=O)o2)cc1Cl	DYRK1A inh 54 | ADP-Glo artifact inactive
O=C(Nc1nc2ccc([N+](=O)[O-])cc2s1)C1CCCO1 (centres undefined)	DYRK1A inh 66 | ADP-Glo artifact inactive
COc1cccc(CNC(=O)CCCn2c(=S)[nH]c3cc4c(cc3c2=O)OCO4)c1	none
COc1cc(OC)c(OC)cc1CNc1nnnn1C	none
